Data published in ChEMBL document CHEMBL4732148 (Eur J Med Chem, 2021).
Calls of active or inactive are those of the source. No cut-off for these calls is given here.

Columns and labels:
[1] = Cytotoxicity against human Huh-7 cells assessed as reduction in cell viability measured after 48 hrs by celltiter-glo assay; assay type: cell-based; conditions: read-out: TC50
Hepatitis C virus [2] = test: Antiviral activity against HCV infected in human Huh-7 cells assessed as reduction in viral replication measured after 48 hrs by luciferase reporter gene assay; assay type: functional, organism-based, Hepacivirus hominis; conditions: Huh-7, 48 h
Procedure, shortened: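 Replicon-bearing Huh7 cells seeded at 10,000/well and allowed to attach for 24 h at 37 °C. Triplicate biological wells then treated 48 h with compound in DMEM, 10% FBS, 0.5% DMSO final. Bright-Glo luminescence expressed relative to untreated cells. IC50 from a four-parameter logistic fit.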

[3] = Cytotoxicity against human Huh-7 cells assessed as reduction in cell viability measured after 48 hrs in presence of ENT1 inhibitor NBTI […]; assay type: cell-based; conditions: with NBTI (ENT1 inhibitor; concentration not stated), read-out: TC50
[4] = Toxicity in human Huh-7 cells assessed as reduction in cell viability measured after 96 hrs by celltiter-glo assay; assay type: cell-based; conditions: read-out: TC50
[5] = Ratio of gemcitabine TC50 to test compound TC50 for cytotoxicity against human BXPC-3 cells assessed as reduction in cell viability; assay type: cell-based
Hepatitis C virus [6] = test: Ratio of IC50 for antiviral activity against HCV infected in human Huh-7 cells assessed as reduction in viral replication preincubated for 2 hrs followed by replacement with fresh culture medium and measured after 46 hrs by luciferase reporter gene assay to IC50 for antiviral activity against HCV infected in human Huh-7 cells assessed as reduction in viral replication measured after 48 hrs by …; assay type: functional, Hepacivirus hominis
HepG2 = test: Cytotoxicity against human HepG2 cells assessed as reduction in cell viability measured after 96 hrs by celltiter-glo assay; assay type: functional; conditions: read-out: TC50 (the source's name)
[7] = Stability in pH 6 aqueous buffer assessed as parent compound remaining at 200 uM measured after 4 hrs by UV spectrophotometry; assay type: physicochemical; conditions: read-out: Stabilty
Procedure, shortened: (§1)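 Compound diluted to […] in aqueous buffers at pH 1.0, 2.0, 4.0, 6.0 or 8.0 and held 4 h at 40 °C. Intact prodrug separated by reverse-phase HPLC. 260 nm peak area after incubation compared with untreated prodrug, giving % remaining.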

[8] = Stability in pH 4 aqueous buffer assessed as parent compound remaining at 200 uM measured after 4 hrs by UV spectrophotometry; assay type: physicochemical; conditions: read-out: Stabilty; procedure, shortened: as §1
[9] = Stability in pH 2 aqueous buffer assessed as parent compound remaining at 200 uM measured after 4 hrs by UV spectrophotometry; assay type: physicochemical; conditions: read-out: Stabilty; procedure, shortened: as §1
[10] = Stability in pH 8 aqueous buffer assessed as parent compound remaining at 200 uM measured after 4 hrs by UV spectrophotometry; assay type: physicochemical; conditions: read-out: Stabilty; procedure, shortened: as §1
[11] = Ratio of gemcitabine TC50 to test compound TC50 for cytotoxicity against human MCF7 cells assessed as reduction in cell viability; assay type: cell-based
[12] = Cytotoxicity against human BXPC-3 cells assessed as reduction in cell viability measured after 96 hrs by celltiter-glo assay; assay type: cell-based; conditions: read-out: TC50
[13] = Cytotoxicity against human MCF7 cells assessed as reduction in cell viability measured after 96 hrs by celltiter-glo assay; assay type: cell-based; conditions: read-out: TC50
[14] = Cytotoxicity against HEK293 cells assessed as reduction in cell viability measured after 96 hrs by celltiter-glo assay; assay type: cell-based; conditions: human, read-out: TC50
[15] = Stability in pH 1 aqueous buffer assessed as parent compound remaining at 200 uM measured after 4 hrs by UV spectrophotometry; assay type: physicochemical; conditions: read-out: Stabilty; procedure, shortened: as §1
Hepatitis C virus [16] = test: Antiviral activity against HCV infected in human Huh-7 cells assessed as reduction in viral replication preincubated for 2 hrs followed by replacement with fresh culture medium and measured after 46 hrs by luciferase reporter gene assay; assay type: functional, organism-based, Hepacivirus hominis
Procedure, shortened: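 HCV luciferase-replicon Huh7 cells were seeded at 10,000 cells/well and allowed 24 h to attach. Three biological replicates were exposed to graded compound in DMEM/10% FBS/0.5% DMSO for 2 h only, then the medium was replaced with fresh growth medium for 46 h at 37 °C.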

Hepatitis C virus [17] = test: Antiviral activity against HCV infected in human Huh-7 cells assessed as reduction in viral replication at 25 to 1000 nM measured after 48 hrs in presence of deoxycytidine by luciferase reporter gene assay; assay type: functional, organism-based; conditions: Hepacivirus hominis, dose 25-1000 nM
Procedure, shortened: (§2)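 Huh7 cells carrying an HCV luciferase replicon, grown in DMEM with 10% FBS and G418. Cells treated 48 h continuously with compound at 25–1,000 nM, either alone or together with 50 µM cytidine or 2′-deoxycytidine. Luciferase activity read in lysates. Three biological replicates, SD.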

Hepatitis C virus [18] = test: Antiviral activity against HCV infected in human Huh-7 cells assessed as reduction in viral replication at 500 nM measured after 48 hrs by luciferase reporter gene assay; assay type: functional, organism-based; conditions: Hepacivirus hominis
Procedure, shortened: (§3)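 Huh7 luciferase replicon cells treated with 500 nM compound or mock for up to 48 h. Cells were lysed at various times and the lysates snap-frozen in liquid nitrogen. All lysates were then assayed for luciferase together.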

Hepatitis C virus [19] = test: Antiviral activity against HCV infected in human Huh-7 cells assessed as reduction in viral replication at 25 to 1000 nM measured after 48 hrs in presence of cytidine by luciferase reporter gene assay; assay type: functional, organism-based; conditions: Hepacivirus hominis, dose 25-1000 nM; procedure, shortened: as §2
Hepatitis C virus [20] = test: Antiviral activity against HCV infected in human Huh-7 cells assessed as reduction in viral replication at 500 nM measured after 24 to 30 hrs by luciferase reporter gene assay; assay type: functional, Hepacivirus hominis; design: scale not given: the % may be the effect or the level left; conditions: time 24-30 hrs; procedure, shortened: as §3

| SMILES | IC50 (Hepatitis C virus [2]) [nM] | CC50 at 48 h [1] [µM] | also measured |
| --- | --- | --- | --- |
| O=C(Nc1ccn([C@@H]2O[C@H](CO)[C@@H](O)C2(F)F)c(=O)n1)c1ccc2ccccc2c1 | 126 | 125 | – |
| COc1ccc2cc(C(=O)Nc3ccn([C@@H]4O[C@H](CO)[C@@H](O)C4(F)F)c(=O)n3)ccc2c1 | 93.5 | 168 | – |
| O=C(Nc1ccn([C@@H]2O[C@H](CO)[C@@H](O)C2(F)F)c(=O)n1)c1ccc2c(c1)OCCCO2 | 91.5 | 881 | – |
| O=C(Nc1ccn([C@@H]2O[C@H](CO)[C@@H](O)C2(F)F)c(=O)n1)c1ccc2cc(Br)ccc2c1 | 185 | 74 | – |
| O=C(Nc1ccn([C@@H]2O[C@H](CO)[C@@H](O)C2(F)F)c(=O)n1)c1ccc2c(c1)OCO2 | 59.8 | 470 | CC50 at 96 h [4]: 7 µM; selectivity ratio [5]: ≤ 620; Ratio IC50 (Hepatitis C virus [6]): 51; CC50 (HepG2): 2.8 µM; remaining at 4 h, 200 µM [7]: 100%; remaining at 4 h, 200 µM [8]: 100%; remaining at 4 h, 200 µM [9]: 100%; remaining at 4 h, 200 µM [10]: 92%; CC50 at 48 h [3]: 440 µM; selectivity ratio [11]: ≤ 24; CC50 at 96 h [12]: 0.72 µM; CC50 at 96 h [13]: 1.2 µM; CC50 at 96 h [14]: 4.1 µM; remaining at 4 h, 200 µM [15]: 64%; IC50 (Hepatitis C virus [16]): 3.1 µM |
| Cc1cc2c(cc1C(=O)Nc1ccn([C@@H]3O[C@H](CO)[C@@H](O)C3(F)F)c(=O)n1)OCCO2 | 1690 | 626 | – |
| O=C(Nc1ccn([C@@H]2O[C@H](CO)[C@@H](O)C2(F)F)c(=O)n1)c1ccc2c(c1)OCCO2 | 127 | 855 | CC50 at 96 h [4]: 3.3 µM; selectivity ratio [5]: ≤ 620; CC50 (HepG2): 1.1 µM; remaining at 4 h, 200 µM [7]: 100%; remaining at 4 h, 200 µM [8]: 100%; remaining at 4 h, 200 µM [9]: 100%; remaining at 4 h, 200 µM [10]: 100%; selectivity ratio [11]: ≤ 24; CC50 at 96 h [12]: 1.2 µM; CC50 at 96 h [13]: 1.4 µM; CC50 at 96 h [14]: 5.6 µM; remaining at 4 h, 200 µM [15]: 71% |
| COc1ccc(C(=O)Nc2ccn([C@@H]3O[C@H](CO)[C@@H](O)C3(F)F)c(=O)n2)cc1 | 60 | 572 | – |
| O=C(Nc1ccn([C@@H]2O[C@H](CO)[C@@H](O)C2(F)F)c(=O)n1)c1c(Br)ccc2c1OCO2 | 340 | 2210 | – |
| O=C(Nc1ccn([C@@H]2O[C@H](CO)[C@@H](O)C2(F)F)c(=O)n1)c1ccc(Cl)cc1Cl | 77.5 | > 100 | – |
| O=C(Nc1ccn([C@@H]2O[C@H](CO)[C@@H](O)C2(F)F)c(=O)n1)c1ccc2c(c1)CCC2 | 58.6 | 378 | – |
| O=C(Nc1ccn([C@@H]2O[C@H](CO)[C@@H](O)C2(F)F)c(=O)n1)c1cccc2c1CCCC2 | 161 | 92 | – |
| O=C(Nc1ccn([C@@H]2O[C@H](CO)[C@@H](O)C2(F)F)c(=O)n1)c1ccc2c(c1)CCO2 | 145 | 954 | – |
| COc1cccc(OC)c1C(=O)Nc1ccn([C@@H]2O[C@H](CO)[C@@H](O)C2(F)F)c(=O)n1 | 451 | 4580 | – |
| O=C(Nc1ccn([C@@H]2O[C@H](CO)[C@@H](O)C2(F)F)c(=O)n1)c1ccc2c(c1)CCCC2 | 86 | 132 | – |
| CC1(C)Cc2ccc(C(=O)Nc3ccn([C@@H]4O[C@H](CO)[C@@H](O)C4(F)F)c(=O)n3)cc2O1 | 177 | 1160 | – |
| CCc1ccc(C(=O)Nc2ccn([C@@H]3O[C@H](CO)[C@@H](O)C3(F)F)c(=O)n2)cc1 | 58.4 | 490 | CC50 at 48 h [3]: 360 µM |
| O=C(Nc1ccn([C@@H]2O[C@H](CO)[C@@H](O)C2(F)F)c(=O)n1)c1cc2c(cc1[N+](=O)[O-])OCO2 | 46.7 | > 500 | – |
| COc1cc(OC)cc(C(=O)Nc2ccn([C@@H]3O[C@H](CO)[C@@H](O)C3(F)F)c(=O)n2)c1 | 73.4 | 962 | CC50 at 96 h [4]: 18.5 µM; Activity (Hepatitis C virus [17]): inactive; CC50 (HepG2): 3 µM; Activity (Hepatitis C virus [19]): inactive; selectivity ratio [11]: ≤ 24; CC50 at 96 h [13]: 1.6 µM; CC50 at 96 h [14]: 4 µM |

Further lines, with some results ahead:

| IC50 (Hepatitis C virus [2]) [nM] | SMILES | CC50 at 48 h [1] [µM] | also measured |
| --- | --- | --- | --- |
| 43.1 | Cc1ccc(C(=O)Nc2ccn([C@@H]3O[C@H](CO)[C@@H](O)C3(F)F)c(=O)n2)cc1 | 329 | CC50 at 48 h [3]: 240 µM |
| 17.4 | O=C(Nc1ccn([C@@H]2O[C@H](CO)[C@@H](O)C2(F)F)c(=O)n1)c1ccc(Cl)c(Cl)c1 | > 100 | – |
| 19.3 | COc1c(Cl)cc(C(=O)Nc2ccn([C@@H]3O[C@H](CO)[C@@H](O)C3(F)F)c(=O)n2)cc1Cl | > 100 | – |
| 12.8 | O=C(Nc1ccn([C@@H]2O[C@H](CO)[C@@H](O)C2(F)F)c(=O)n1)c1ccc2c(c1)C(=O)c1ccccc1C2=O | 249 | – |
| 37.6 | O=C(Nc1ccn([C@@H]2O[C@H](CO)[C@@H](O)C2(F)F)c(=O)n1)c1ccc(Cl)cc1 | 138 | – |
| 10 | O=C(Nc1ccn([C@@H]2O[C@H](CO)[C@@H](O)C2(F)F)c(=O)n1)C1Cc2ccccc2C1 | > 500 | – |
| 0.031 | COC(=O)N[C@H](C(=O)N1CCC[C@H]1c1ncc(-c2ccc(-c3ccc(-c4cnc([C@@H]5CCCN5C(=O)[C@@H](NC(=O)OC)C(C)C)[nH]4)cc3)cc2)[nH]1)C(C)C | – | – |
| 25.5 | O=C(Nc1ccn([C@@H]2O[C@H](CO)[C@@H](O)C2(F)F)c(=O)n1)c1cc(Cl)cc(Cl)c1 | 110 | CC50 at 96 h [4]: 4.2 µM; Activity (Hepatitis C virus [17]): inactive; Activity (Hepatitis C virus [18]): Active; CC50 (HepG2): 0.6 µM; Activity (Hepatitis C virus [19]): inactive; remaining at 4 h, 200 µM [7]: 99.6%; remaining at 4 h, 200 µM [8]: 98.4%; remaining at 4 h, 200 µM [9]: 82%; remaining at 4 h, 200 µM [10]: 35.4%; selectivity ratio [11]: ≤ 24; Activity (Hepatitis C virus [20]): 50%; CC50 at 96 h [13]: 0.33 µM; CC50 at 96 h [14]: 1.2 µM; remaining at 4 h, 200 µM [15]: 35% |
| 46.4 | O=C(Nc1ccn([C@@H]2O[C@H](CO)[C@@H](O)C2(F)F)c(=O)n1)c1ccc2c(c1)OC(F)(F)O2 | 188 | – |
